Results reported in ChEMBL document CHEMBL3877244, “Synthesis and biological evaluation of new aryl-alkyl(alkenyl)-4-benzylpiperidines, novel Sigma Receptor (SR) modulators, as potential anticancer-agents” (Eur J Med Chem, 2016).
Active and inactive are the calls of the source. The rule behind the calls is not given here.

What was measured:
[1] = Cytotoxicity against human PC3 cells assessed as reduction in cell viability after 24 hrs in presence of 10% fetal calf serum by MTS assay; type: functional, cell-based; settings: PC-3, 24 h
Summary of the method: (§1)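 Cells in exponential growth, 3×10^3 per well, in medium with 10% FCS. Capan-2, PaCa3, MDA-MB 231, SUM 159 and PC3 were grown in DMEM/Ham's F12 with glutamine 2 mM and insulin 10 µg/ml. U87 was grown in EMEM and LNCaP in RPMI, each with glutamine. Compound 0.1–100 µM, continuous exposure (24 h; 48 h for the 48 h lines). MTS, OD 490 nm. IC50 read graphically. Three independent experiments in octuplicate.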

[2] = test system: Paca3; experiment: Induction of apoptosis in human Paca3 cells assessed as cleaved form of caspase 3 at 25 uM after 24 hrs in presence of 10% fetal calf serum by Western blot analysis; type: functional, cell-based
Summary of the method: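 PaCa3 cells in 10% serum medium, exposed 24 h to 25 μM. Cleaved caspase 3 detected by western blot. Membranes blocked with T-TBS (0.1% Tween) and 5% non-fat milk, primary antibody overnight at 4 °C, then secondary antibody, chemiluminescent detection. Two independent experiments.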

[3] = Induction of apoptosis in human Paca3 cells assessed as late apoptotic cells in absence of 10% fetal calf serum at 10 uM after 24 hrs by annexin V-FITC/propidium iodide staining-based flow cytometry (reference value: 4.6 +/- 0.5%); type: functional
[4] = molecular target: Sigma non-opioid intracellular receptor 1 (Rattus norvegicus) (UniProt Q9R0C9); experiment: Antagonist activity at sigma 1 receptor in rat PC12 cells assessed as inhibition of NGF-induced neurite outgrowth at 2.5 to 10 uM after 96 hrs; type: cell-based; settings: PC-12
Chain of Sigma non-opioid intracellular receptor 1 (Rattus norvegicus) (Q9R0C9 whole entry): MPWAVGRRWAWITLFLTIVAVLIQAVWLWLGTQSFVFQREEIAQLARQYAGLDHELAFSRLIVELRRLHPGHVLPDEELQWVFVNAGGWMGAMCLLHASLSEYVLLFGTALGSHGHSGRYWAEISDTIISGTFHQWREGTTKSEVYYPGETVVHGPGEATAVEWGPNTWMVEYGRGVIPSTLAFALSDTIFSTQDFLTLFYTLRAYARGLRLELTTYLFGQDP
Summary of the method: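 PC12 cells grown in RPMI 1640 with 10% heat-inactivated horse serum and 5% FBS. Differentiation ran in medium with 0.5% serum plus NGF 2.5 ng/ml, with compound at 0–10 μM for 96 h. Neurite outgrowth was scored. Data are mean±sem of at least 5 experiments, each in triplicate.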

[5] = test system: SUM-159-PT; experiment: Cytotoxicity against human SUM159 cells assessed as reduction in cell viability after 48 hrs in presence of 10% fetal calf serum by MTS assay; type: functional, cell-based; summary of the method: as §1
[6] = test system: Paca3; experiment: Induction of apoptosis in human Paca3 cells assessed as cleaved form of caspase 3 at 10 uM after 24 hrs in absence of 10% fetal calf serum by Western blot analysis; type: functional, cell-based
Summary of the method: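 PaCa3 cells starved 24 h without FCS, then exposed to 10 μM. Cleaved caspase 3 detected by western blot. Membranes blocked with 5% milk in T-TBS, primary antibody overnight at 4 °C, then secondary antibody, chemiluminescent detection.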

In the case of `C/C(=C\CN1CCC(Cc2ccccc2)CC1)c1ccc2ccccc2c1`, the IC50 [1] is reported as 50.6 µM, the Activity [2] is reported as “Active” and the Activity [3] is reported as 17.2%. For the same compound, the inhibition [4] was “Active”, the Activity [5] was “Active” and the Activity [6] was “Active”.
